Hits are enriched below; roughly 2.2% of the tested compounds scored in any of these assays.
TbHK1 inh – blocks Trypanosoma brucei hexokinase 1 activity | recombinant TbHK1, G6PDH-coupled NADH A340 | inhibition, % at 10 µM | 220,000 tested, 0.11% active;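 active means inhibition of 50% or more in the single-dose primary screen; inactive means inhibition below 50%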
14-3-3 Bad inh – disrupts binding of bovine 14-3-3 zeta to phospho-Bad peptide; P63103; TR-FRET 14-3-3zeta/Dy647-pBad peptide displacement, 1 h; inhibition, % at 21.7 µM; 220,000 tested, 0.71% active;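 active means inhibition above about 70%, limit read from the data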;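 further: 0% = full 14-3-3 plus peptide FRET controls and 100% = background without 14-3-3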
Target sequence (P63103 whole entry, looked up): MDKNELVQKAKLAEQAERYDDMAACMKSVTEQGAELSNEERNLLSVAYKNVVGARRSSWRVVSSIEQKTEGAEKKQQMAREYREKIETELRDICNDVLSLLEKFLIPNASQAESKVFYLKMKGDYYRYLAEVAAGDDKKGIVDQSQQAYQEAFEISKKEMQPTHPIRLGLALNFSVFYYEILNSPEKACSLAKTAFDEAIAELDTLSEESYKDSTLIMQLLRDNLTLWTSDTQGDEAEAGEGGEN
Hck-Nef inh – inhibitors of human Hck kinase activated by Nef. P08631. Recombinant Hck-YEEI plus Nef, Z-Lyte FRET kinase assay. inhibition, % at 20 µM. 220,000 tested, 0.68% active;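 active means Hck-Nef kinase inhibition above about 50%, limit read from the data; inactive means inhibition below that limit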;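 further: 0% = DMSO with Hck plus Nef and 100% = Hck alone without Nef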
Runt-CBFb FRET – inhibitors of human RUNX1 Runt domain binding to CBFb; Cerulean-Runt/Venus-CBFb FRET ratio 530/480, 1 h; inhibition, % at 20 µM; 220,000 tested, 0.46% active; AID 1496;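 active means inhibition over about 50% at 20 µM in the single-dose screen, limit read from the data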;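 further: 0% = DMSO wells and 100% = excess unlabeled CBFb competitor control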
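Reagent – Venus-CBFb binding partner, 100 nM · Assay system – Cerulean-tagged RUNX1 Runt domain (FRET donor) fusion protein · Input – 100 nM per protein · Incubation – two 1 h room-temperature incubations shielded from light · Measured by – FRET fluorescence · Medium – Tris buffer pH 7.5 with salts and BSA · Benchmarks – unlabeled CBFb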
RanGTP-Impb inh – disruptors of Ran-importin-beta complex formation – biochemical, FRET, CFP-Ran, YFP-importin-beta, homogeneous, primary screen | 300,000 tested, 1.1% active | inhibition, % (concentration not given with the values) | cell-free CFP-Ran/YFP-importin-beta FRET ratio;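 active means more than half of the replicate wells show a fall in the fluorescence ratio signal beyond about 16%, limit read from the data, passing the limit was not always enough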;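 further: 0% = DMSO wells and 100% = Ran loaded with GDP instead of GTP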
Runt-SMMHC FRET – inhibitors of human RUNX1 Runt domain binding to CBFb-SMMHC; Cerulean-Runt/Venus-CBFb-SMMHC FRET ratio 530/480, 1 h; Q01196+Q13951; inhibition, % at 20 µM; AID 1434; 220,000 tested, 0.74% active;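 active means mean inhibition across duplicate retests at 20 µM reaching about 50%, limit read from the data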;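 further: 0% = DMSO wells and 100% = wells with excess untagged CBFb-SMMHC; inhibitors lower the FRET ratio by blocking Runt binding to CBFb-SMMHC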
Starred values were filed as active, the others as inactive; ? = inconclusive; . = no result shown; [ ] = dose if it differs, or a comment.

SMILES	TbHK1 inh	14-3-3 Bad inh	Hck-Nef inh	Runt-CBFb FRET	RanGTP-Impb inh	Runt-SMMHC FRET
CC1(C)CC(=O)C(C(=O)C2CCN(S(=O)(=O)c3ccccc3)CC2)C(=O)C1	-1	71*	24	1	-3	1
CCC(=O)Nc1c(C#N)c2nc3ccccc3nc2n1-c1ccccc1C	-15	13	29	-5	?	-4
CSc1cccc(NC(=O)CCNS(=O)(=O)c2ccc3[nH]c(=O)oc3c2)c1	.	.	.	.	0	.
CCCn1c(NCc2cc(C)ccc2O)nc2ccccc21	1	.	2	2	28*	0
CC(C)OC(=O)CSc1nnc2n1C(C)(C)Cc1ccccc1-2	2	.	1	121*	-3	132*
O=c1[nH]c(C2CCN(S(=O)(=O)/C=C/c3ccccc3)CC2)nc2c1nnn2Cc1ccccc1	.	.	.	.	2	.
N#Cc1cc(O)c(-n2nnc3ccccc32)cc1C#N	-14	4	16	0	-2	-5
CCCN1C=CC(=CC=C(C#N)C#N)C=C1	-5	-2	-3	-14	34*	-30
CC(C)n1c(=S)[nH]c2scc(-c3cccs3)c2c1=O	24	1	98*	8	?	-12
COc1ccc(NC2=NCCC(=O)N2Cc2cccs2)cc1	5	13	2	1	-1	2
N#Cc1c(-c2cccnc2)c2c([nH]c1=O)-c1ccccc1OC2	-44	-4	130*	10	113*	82*
O=C1c2cccc3cccc(c23)C(=O)N1c1ccc2ncccc2c1	-25	74*	33	-2	.	2
O=C(CNC(=O)c1ccco1)NCC(=O)OCC(=O)c1ccc(Cl)c([N+](=O)[O-])c1	.	.	.	.	-4	.
COC(=O)NC(Nc1sc2c(c1C(N)=O)CCCC2)(C(=O)OC)C(F)(F)F (stereo not given)	-4	-4	4	11	5	2
COc1ccc(CCNC(=O)CCCN2C(=O)c3ccccc3C2=O)cc1	-4	-10	-1	1	-3	3
CC(C)Sc1nc(N)c2c3c(sc2n1)CN(C)CC3	-55	8	-1	13	21*	29
O=c1oc2ccccc2cc1-c1csc(Cc2nc(-c3ccc(Cl)cc3)cs2)n1	-5	-14	2	-2	5	-16
N#Cc1c(-c2ccc(F)cc2)c2c([nH]c1=O)-c1ccccc1OC2	-4	-1	126*	60*	101*	80*
CCOC(=O)N1CCC(Nc2nc3ccccc3nc2NS(=O)(=O)c2ccc(Cl)cc2)CC1	-5	28	1	11	19*	34
N#Cc1ccc(/C=N/NC(=O)c2cccc(S(=O)(=O)N3CCOCC3)c2)cc1	-5	-4	-15	1	32*	-1
COC(=O)c1c(NC(C)=O)sc2c1CCN(Cc1ccccc1)C2	.	.	.	.	91*	.
Cc1nn(CC(=O)N/N=C/c2ccc3c(c2)OCO3)c(C)c1Br	-5	80*	0	-2	-2	1
O=C(O)C(=O)/C(=C\c1cccc(Cl)c1)c1ccc2ccccc2n1	1	-2	28	6	-9	37
CCC(=O)Nc1cc(-c2cc3ccccc3oc2=O)ccc1OC	-25	-10	5	-1	1	-1
c1ccc(-c2nc3nc4ccccc4nc3n2CC2CCCO2)cc1 (stereo not given)	-61	3	23	1	2	2
SMILES	TbHK1 inh	14-3-3 Bad inh	Hck-Nef inh	Runt-CBFb FRET	RanGTP-Impb inh	Runt-SMMHC FRET
Cc1ccc(/C=C2/SC(=O)NC2=S)o1	-2	6	40	26	.	59*
O=C(C(c1ccccc1)c1ccccc1)N1CCN(Cc2ccco2)CC1	4	71*	8	0	1	-1
COc1cc(CC(=O)OCC(=O)NCC(C)C)cc(OC)c1OC	-5	-19	17	1	2	-2
CCCCC(=O)Nc1sc2c(c1-c1nc3ccccc3s1)CCN(C(C)=O)C2	-36	-3	66*	2	.	-2
C=CCOc1cccc(CNc2cccc(C(=O)O)c2)c1	14	-4	-5	2	-1	-2
CCCOc1ccc2cc(C(=O)NCc3ccccc3)c(=O)oc2c1	.	.	.	.	59*	.
COC(=O)/C=C1/N/C(=N\c2nc(C)cc(C)n2)N(c2ccc(Cl)cc2)C1=O	-10	-2	6	-2	1	3
Cc1cc(C)c(NC(=O)C2=COCCO2)c(C)c1	.	.	.	.	-3	.
CCCn1nc(NC(=O)COC)c2cc3cccc(C)c3nc21	.	.	.	.	38*	.
Cc1ccc(S(=O)(=O)[N-]c2nc3ccccc3nc2-n2cc[n+](CCC(C)C)c2)cc1	-14	5	17	-2	?	32
COc1ccc(NC(=O)COC(=O)CCNS(=O)(=O)c2ccc(Cl)cc2)cc1	-8	-2	22	-1	-3	1
CC(Sc1nc2c(c(=O)[nH]1)CCCC2)C(=O)Nc1ccccc1C#N (stereo not given)	.	.	.	.	-3	.
CCN1/C(=C\C=C2\C(=O)N(c3ccccc3)C(=S)N2C)Sc2ccccc21	-1	95*	20	5	0	-1
Cc1ccc(S(=O)(=O)N(CC(=O)N2CCOCC2)c2ccc(C(C)C)cc2)cc1	.	.	.	.	4	.
CCOC(=O)C1CCCCN1Cc1ccccc1C(F)(F)F (stereo not given)	-2	80*	-3	-3	?	-14
COC(=O)c1c(C)[nH]c(C(=O)CC#N)c1C	-1	-14	21	-2	0	-11
O=C(NCc1ccccc1)C12CC3CC(CC(C3)C1)C2	-7	1	1	0	-5	-2
CS/C(=N\S(=O)(=O)c1cccs1)NC(=O)CSc1nc2ccccc2s1	7	73*	5	6	2	2
O=S(=O)(Nc1ccc2c(c1)OCCO2)c1ccc(F)c(F)c1	.	.	.	.	5	.
Cc1cc(SCNC(=O)c2ccccc2)nc(C(C)C)n1	-8	3	25	43	?	16
Cc1cccc(C)c1OCc1cc(C(=O)N(C)Cc2nc3ccccc3[nH]2)no1	.	.	.	.	-3	.
O=[N+]([O-])c1ccc2c(c1)/C(=N\O)c1ccccc1-2	-22	10	23	2	-3	1
Cc1ccc2c(n1)sc1c(-c3ccc(Br)cc3)c(C#N)c(N)nc12	-4	61	22	32	79*	92
CN(C)c1ccc(/C=C(\C#N)C(=O)NCc2ccco2)cc1	-4	-24	4	90*	?	58*
